Test results published in ChEMBL document CHEMBL3244396, “Synthesis and antileukemic activity of 5-substituted 2,3-dihydro-6,7-bis(hydroxymethyl)-1H-pyrrolizine diesters” (J Med Chem, 1977).

How the values were obtained:
[1] = tested on: P388; assay: Antitumor activity against mouse P388 cells allografted in female CDF1 mouse assessed as disease cures by measuring 30-days host survival at 400 mg/kg, ip administered daily for 9 days as saline with Tween-80 solution starting 24 hrs after tumor inoculation relative to control; assay type: functional; conditions: route intraperitoneal
Outline: (§1)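 P388 ascitic cell inoculum given ip to CDF1 mice of the sex in each line. Nine daily ip doses in saline with Tween-80 as vehicle, starting 24 h after inoculation. Median survival time expressed as %T/C (>125 significant); "cure" defined as 30-day survival.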

[2] = tested on: P388; assay: Antitumor activity against mouse P388 cells allografted in female CDF1 mouse assessed as disease cures by measuring 30-days host survival at 25 mg/kg, ip administered daily for 9 days as saline with Tween-80 solution starting 24 hrs after tumor inoculation relative to control; assay type: functional; conditions: route intraperitoneal; outline: as §1
[3] = tested on: Mus musculus; assay: Toxicity in female CDF1 mouse allografted with mouse P388 cells assessed as animal survival at 50 mg/kg, ip administered daily for 9 days as saline with Tween-80 solution starting 24 hrs after tumor inoculation; assay type: organism-based; parameters: dose 50 mg/kg, route intraperitoneal; conditions: in vivo
Outline: (§2)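 P-388 leukemia ascitic fluid implanted ip. Compound dosed ip in saline with Tween-80 vehicle, once daily for nine doses from 24 h after tumor inoculation. Acute toxicity scored as toxicity-day survivors per group. Survival was followed up to 30 days, with 30-day survival counted as "cure". Follows NCI screening protocols.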

[4] = tested on: Mus musculus; assay: Toxicity in female CDF1 mouse allografted with mouse P388 cells assessed as animal survival at 200 mg/kg, ip administered daily for 9 days as saline with Tween-80 solution starting 24 hrs after tumor inoculation; assay type: organism-based; parameters: dose 200 mg/kg, route intraperitoneal; conditions: in vivo; outline: as §2
[5] = tested on: P388; assay: Antitumor activity against mouse P388 cells allografted in male CDF1 mouse assessed as disease cures by measuring 30-days host survival at 25 mg/kg, ip administered daily for 9 days as saline with Tween-80 solution starting 24 hrs after tumor inoculation relative to control; assay type: functional; conditions: route intraperitoneal; outline: as §1
[6] = tested on: Mus musculus; assay: Toxicity in male CDF1 mouse allografted with mouse P388 cells assessed as animal survival at 100 mg/kg, ip administered daily for 9 days as saline with Tween-80 solution starting 24 hrs after tumor inoculation; assay type: organism-based; parameters: dose 100 mg/kg, route intraperitoneal; conditions: in vivo; outline: as §2
[7] = tested on: P388; assay: Antitumor activity against mouse P388 cells allografted in female CDF1 mouse assessed as change in body weight at 50 mg/kg, ip administered daily for 9 days as saline with Tween-80 solution starting 24 hrs after tumor inoculation; assay type: functional; conditions: route intraperitoneal
Outline: (§3)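 Ascitic fluid carrying P388 cells was inoculated ip. Compound was given ip in nine daily doses, starting 24 h after inoculation, in Klucel (hydroxypropylcellulose) suspension or in saline with Tween-80. Body-weight difference (treated minus control) was recorded on day 5. Survival was scored as %T/C of median survival time, and 30-day survival counted as cure.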

[8] = tested on: Mus musculus; assay: Toxicity in male CDF1 mouse allografted with mouse P388 cells assessed as animal survival at 50 mg/kg, ip administered daily for 9 days as saline with Tween-80 solution starting 24 hrs after tumor inoculation; assay type: organism-based; parameters: dose 50 mg/kg, route intraperitoneal; conditions: in vivo; outline: as §2
[9] = tested on: P388; assay: Antitumor activity against mouse P388 cells allografted in female CDF1 mouse assessed as disease cures by measuring 30-days host survival at 50 mg/kg, ip administered daily for 9 days as saline with Tween-80 solution starting 24 hrs after tumor inoculation relative to control; assay type: functional; conditions: route intraperitoneal; outline: as §1
[10] = tested on: P388; assay: Antitumor activity against mouse P388 cells allografted in female CDF1 mouse assessed as change in body weight at 100 mg/kg, ip administered daily for 9 days as saline with Tween-80 solution starting 24 hrs after tumor inoculation; assay type: functional; conditions: route intraperitoneal; outline: as §3
[11] = tested on: P388; assay: Antitumor activity against mouse P388 cells allografted in female CDF1 mouse assessed as change in body weight at 200 mg/kg, ip administered daily for 9 days as saline with Tween-80 solution starting 24 hrs after tumor inoculation; assay type: functional; conditions: route intraperitoneal; outline: as §3
[12] = tested on: P388; assay: Antitumor activity against mouse P388 cells allografted in male CDF1 mouse assessed as disease cures by measuring 30-days host survival at 50 mg/kg, ip administered daily for 9 days as saline with Tween-80 solution starting 24 hrs after tumor inoculation relative to control; assay type: functional; conditions: route intraperitoneal; outline: as §1
[13] = tested on: P388; assay: Antitumor activity against mouse P388 cells allografted in female CDF1 mouse assessed as change in body weight at 400 mg/kg, ip administered daily for 9 days as saline with Tween-80 solution starting 24 hrs after tumor inoculation; assay type: functional; conditions: route intraperitoneal; outline: as §3
[14] = tested on: P388; assay: Antitumor activity against mouse P388 cells allografted in male CDF1 mouse assessed as disease cures by measuring 30-days host survival at 100 mg/kg, ip administered daily for 9 days as saline with Tween-80 solution starting 24 hrs after tumor inoculation relative to control; assay type: functional; conditions: route intraperitoneal; outline: as §1
[15] = tested on: P388; assay: Antitumor activity against mouse P388 cells allografted in female CDF1 mouse assessed as change in body weight at 25 mg/kg, ip administered daily for 9 days as saline with Tween-80 solution starting 24 hrs after tumor inoculation; assay type: functional; conditions: route intraperitoneal; outline: as §3
[16] = tested on: Mus musculus; assay: Toxicity in female CDF1 mouse allografted with mouse P388 cells assessed as animal survival at 25 mg/kg, ip administered daily for 9 days as saline with Tween-80 solution starting 24 hrs after tumor inoculation; assay type: organism-based; parameters: dose 25 mg/kg, route intraperitoneal; conditions: in vivo; outline: as §2
[17] = tested on: P388; assay: Antitumor activity against mouse P388 cells allografted in male CDF1 mouse assessed as change in body weight at 25 mg/kg, ip administered daily for 9 days as saline with Tween-80 solution starting 24 hrs after tumor inoculation; assay type: functional; conditions: route intraperitoneal; outline: as §3
[18] = tested on: P388; assay: Antitumor activity against mouse P388 cells allografted in male CDF1 mouse assessed as change in body weight at 100 mg/kg, ip administered daily for 9 days as saline with Tween-80 solution starting 24 hrs after tumor inoculation; assay type: functional; conditions: route intraperitoneal; outline: as §3
[19] = tested on: P388; assay: Antitumor activity against mouse P388 cells allografted in female CDF1 mouse assessed as disease cures by measuring 30-days host survival at 200 mg/kg, ip administered daily for 9 days as saline with Tween-80 solution starting 24 hrs after tumor inoculation relative to control; assay type: functional; conditions: route intraperitoneal; outline: as §1
[20] = tested on: P388; assay: Antitumor activity against mouse P388 cells allografted in female CDF1 mouse assessed as disease cures by measuring 30-days host survival at 100 mg/kg, ip administered daily for 9 days as saline with Tween-80 solution starting 24 hrs after tumor inoculation relative to control; assay type: functional; conditions: route intraperitoneal; outline: as §1
[21] = tested on: P388; assay: Antitumor activity against mouse P388 cells allografted in male CDF1 mouse assessed as change in body weight at 50 mg/kg, ip administered daily for 9 days as saline with Tween-80 solution starting 24 hrs after tumor inoculation; assay type: functional; conditions: route intraperitoneal; outline: as §3
[22] = tested on: Mus musculus; assay: Toxicity in female CDF1 mouse allografted with mouse P388 cells assessed as animal survival at 100 mg/kg, ip administered daily for 9 days as saline with Tween-80 solution starting 24 hrs after tumor inoculation; assay type: organism-based; parameters: dose 100 mg/kg, route intraperitoneal; conditions: in vivo; outline: as §2

CCCCNC(=O)OCc1c(COC(=O)NCCCC)c(-c2ccc(Cl)c(Cl)c2)n2c1CCC2 was tested, and the T/C [1] was 84%, the T/C [2] was 159% and the Activity [3] was “Non-toxic”. For the same compound, the Activity [4] was “Non-toxic”, the T/C [5] was 138% and the Activity [6] was “Non-toxic”. For the same compound, the Activity [7] was -1.9 g, the Activity [8] was “Non-toxic” and the T/C [9] was 171%. For the same compound, the Activity [10] was -2 g, the Activity [11] was -3.2 g and the T/C [12] was 137%. It also gave an Activity [13] of -3.6 g, a T/C [14] of 160% and an Activity [15] of -1.2 g. The Activity [16] was “Non-toxic”, the Activity [17] was -1.9 g and the Activity [18] was -0.4 g. The T/C [19] was 163%, the T/C [20] was 181% and the Activity [21] was -1.1 g. For the same compound, the Activity [22] was “Non-toxic”.
